Data reported in ChEMBL document CHEMBL3112425, “Design, synthesis, and structure-activity relationship studies of a potent PACE4 inhibitor” (J Med Chem, 2014).
Peptide text beside a SMILES is read from it. * marks the point of attachment. X1 = N=C(N)NC/C=C/CN*

Experiments:
[1] = target: T1, Proprotein convertase subtilisin/kexin type 6 (Homo sapiens, UniProt P29122); test: Inhibition of human recombinant PACE4 expressed in drosophila schneider 2 cells using pyroGlu-Arg-Thr-Lys-Arg-AMC as substrate after 1 hr
T1 sequence (P29122 whole entry): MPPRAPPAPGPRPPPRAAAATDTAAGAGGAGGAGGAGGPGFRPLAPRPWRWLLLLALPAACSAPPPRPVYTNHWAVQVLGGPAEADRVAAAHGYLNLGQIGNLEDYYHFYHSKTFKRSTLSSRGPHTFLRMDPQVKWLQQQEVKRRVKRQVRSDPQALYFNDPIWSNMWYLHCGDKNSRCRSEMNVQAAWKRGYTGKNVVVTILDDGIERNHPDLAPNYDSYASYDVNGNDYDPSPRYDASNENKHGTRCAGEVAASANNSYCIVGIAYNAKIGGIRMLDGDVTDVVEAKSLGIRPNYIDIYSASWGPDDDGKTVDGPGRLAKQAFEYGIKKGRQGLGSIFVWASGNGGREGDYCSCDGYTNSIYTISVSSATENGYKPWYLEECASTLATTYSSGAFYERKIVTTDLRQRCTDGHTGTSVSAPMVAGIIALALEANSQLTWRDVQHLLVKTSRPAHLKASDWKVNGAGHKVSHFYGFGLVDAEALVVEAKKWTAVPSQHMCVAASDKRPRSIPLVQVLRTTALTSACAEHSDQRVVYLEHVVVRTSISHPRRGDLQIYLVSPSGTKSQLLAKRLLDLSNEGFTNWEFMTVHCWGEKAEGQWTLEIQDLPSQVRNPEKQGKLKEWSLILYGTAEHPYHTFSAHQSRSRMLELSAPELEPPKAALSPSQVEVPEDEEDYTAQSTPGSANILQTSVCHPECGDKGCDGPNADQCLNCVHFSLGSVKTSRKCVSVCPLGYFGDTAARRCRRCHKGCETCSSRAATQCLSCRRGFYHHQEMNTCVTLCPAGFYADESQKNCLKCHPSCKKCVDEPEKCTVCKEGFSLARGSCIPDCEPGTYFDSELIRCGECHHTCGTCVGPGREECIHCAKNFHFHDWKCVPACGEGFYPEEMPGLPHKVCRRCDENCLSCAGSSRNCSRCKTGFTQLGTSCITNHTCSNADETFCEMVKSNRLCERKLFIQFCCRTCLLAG
Procedure, shortened: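 Human enzymes were expressed in Drosophila S2 cells and purified. Fluorogenic pyroGlu-RTKR-AMC was used at fixed concentration with varied inhibitor, 37 °C over 1 h. Buffers: furin, 100 mM Hepes pH 7.5, 1 mM CaCl2, 1 mM β-mercaptoethanol, 1.8 mg/mL BSA; PACE4 and PC7, 20 mM Bis-Tris pH 6.5, 1 mM CaCl2, 1.8 mg/mL BSA; PC2, same buffer at pH 5.7. Ki from IC50 (Cheng–Prusoff), or apparent Ki (Morrison) for tight binders. Triplicate, mean ± SD.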

[2] = Acute toxicity in human DU145 cells assessed as cell death/lysis at 100 uM after 4 hrs by LDH assay; format: cell-based, DU-145; settings: read-out: INH
Procedure, shortened: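 DU145 cells (RPMI 1640, 5% FBS, 37 °C, 5% CO2) plated; 24 h later peptides added at 100 μM. After 4 h, release of lactate dehydrogenase into the medium was quantified enzymatically with a commercial LDH cytotoxicity kit as the measure of acute membrane damage/lysis.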

DU-145 = test: Cytotoxicity against human DU145 cells after 72 hrs by MTT assay; format: functional, cell-based; settings: DU-145, 72 h
Procedure, shortened: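 Prostate cancer cells were kept in RPMI 1640 at 37 °C, 5% CO2, with 5% FBS for DU145 and 10% FBS for LNCaP and PC3. After 24 h, medium was changed and peptides added at various concentrations, up to 350 μM. Viability was read by MTT after 72 h treatment. IC50 from dose–response curves, triplicate, mean ± SEM.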

Ki [1]: 0.0053 µM
SMILES: CC(=O)N[C@@H](CC(C)C)C(=O)N[C@@H](CC(C)C)C(=O)N[C@@H](CC(C)C)C(=O)N[C@@H](CC(C)C)C(=O)N[C@@H](CCCNC(=N)N)C(=O)N[C@H](C(=O)N[C@@H](CCCCN)C(=O)NC/C=C/CNC(=N)N)C(C)C (Ac-LLLLRVK-X1)
cytotoxicity at 4 h, 100 µM [2]: < 5% | IC50 (DU-145): 90 µM
